Measurements: ChEMBL document CHEMBL1136482, “Substituted azoloquinolines and -quinazolines as new potent farnesyl protein transferase inhibitors” (Bioorg Med Chem Lett, 2003)
The source made the active and inactive calls. The rule behind the calls is not given here.

Columns and labels:
[1] = tested on: NIH3T3; experiment: T24H-ras-transformed NIH3T3 cell proliferation; type: functional, cell-based, Mus musculus
[2] = target: T1, Protein farnesyltransferase (Homo sapiens, UniProt P49354+P49356); experiment: Inhibition of [3H]FPP incorporation into biotinylated laminB peptide by farnesyl transferase; type: protein-complex assay
How it was run: (§1)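 Isolated FPT enzyme assay measuring incorporation of [3H]-farnesylpyrophosphate into biotinylated laminB peptide. IC50 is the concentration giving 50% reduction of incorporation. Some entries are given as percent inhibition at a single concentration.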

[3] = target: T2, Geranylgeranyl transferase type I (Homo sapiens, UniProt P49354+P53609); experiment: Inhibition of Geranylgeranylprotein transferase-I catalyzed incorporation of [3H]GGPP into biotinYRASNRSCAIL peptide; type: protein-complex assay
[4] = tested on: NIH3T3; experiment: In vivo inhibition of T24H-ras NIH3T3 tumor growth in mice (Not significant); type: functional, organism-based; conditions: Mus musculus
[5] = species on record: Homo sapiens; experiment: Compound tested for metabolism and expressed as percentage of parent drug remaining after 120 min incubation with human liver microsomes.; type: functional, organism-based
[6] = target: T2, Geranylgeranyl transferase type I; experiment: Inhibition of Geranylgeranylprotein transferase-I catalyzed incorporation of [3H]GGPP into biotinYRASNRSCAIL peptide at 10 uM; type: protein-complex assay
[7] = target: T1, Protein farnesyltransferase; experiment: Inhibition of [3H]FPP incorporation into biotinylated laminB peptide by farnesyl transferase 0.1 uM; type: protein-complex assay; how it was run: as §1
[8] = target: T1, Protein farnesyltransferase; experiment: Inhibition of [3H]FPP incorporation into biotinylated laminB peptide by farnesyl transferase at 0.1 uM; type: protein-complex assay; how it was run: as §1
[9] = tested on: NIH3T3; experiment: (§2) In vivo inhibition of T24H-ras NIH3T3 tumor growth in mice; type: functional, Mus musculus
How it was run: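 Mice were inoculated with T24 NIH 3T3 cells. Dosing at 25 mg/kg was oral, once daily, starting 2 days after tumour inoculation. Tumour growth was assessed 17 days after administration and is reported as percentage inhibition of tumour weight.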

[10] = tested on: NIH3T3; experiment: as §2; type: functional, Mus musculus; remark: listed apart in the source

| SMILES | IC50 ([1]; nih3t3) [nM] | IC50 [2] [nM] | IC50 ([1]; Mus musculus, NIH3T3) [nM] | further results |
| --- | --- | --- | --- | --- |
| Cn1cncc1C(N)(c1ccc(Cl)cc1)c1ccc2c(c1)c(-c1cccc(Cl)c1)nc1nnnn12 (stereo in doubt; 43) | 12 | 2.5 | – | IC50 [3]: 461 nM |
| Cn1cncc1C(N)(c1ccc(Cl)cc1)c1ccc2c(c1)c(-c1cccc(Cl)c1)cc1nccn12 (stereo unspecified) | – | 7 | 28 | – |
| Cn1cncc1C(N)(c1ccc(Cl)cc1)c1ccc2c(c1)c(-c1cccc(Cl)c1)cc1nnnn12 (stereo in doubt; 24) | 55 | 3.5 | – | IC50 [3]: 176 nM |
| Cc1nnc2cc(-c3cccc(Cl)c3)c3cc(C(N)(c4ccc(Cl)cc4)c4cncn4C)ccc3n12 (stereo unspecified) | – | 1.5 | 17.5 | inhibition [4]: inactive |
| Cn1cncc1C(N)(c1ccc(Cl)cc1)c1ccc2c(c1)c(-c1cccc(Cl)c1)nc1nnnn12 (stereo in doubt; 43a) [listing 1 of 2 here] | – | – | – | Metabolism [5]: 97% |
| Cn1cncc1C(N)(c1ccc(Cl)cc1)c1ccc2c(c1)c(-c1cccc(Cl)c1)cc1nnnn12 (stereo in doubt; 24b) [listing 1 of 2 here] | 20 | 1.7 | – | IC50 [3]: 81 nM |
| Cn1cncc1C(N)(c1ccc(Cl)cc1)c1ccc2c(c1)c(-c1cccc(Cl)c1)cc1nnnn12 (stereo in doubt; 24a) | > 500 | – | – | Inhibition [2]: 36%; Inhibition [6]: 55% |
| Cn1cncc1C(N)(c1ccc(Cl)cc1)c1ccc2c(c1)c(-c1cccc(Cl)c1)cc1nnc(-c3ccccc3)n12 (stereo unspecified) | – | – | 304 | inhibition [7]: 60% |
| Cn1cncc1C(N)(c1ccc(Cl)cc1)c1ccc2c(c1)c(-c1cccc(Cl)c1)nc1nncn12 (stereo unspecified) | – | 3 | 186 | – |
| Cn1cncc1C(N)(c1ccc(Cl)cc1)c1ccc2c(c1)c(-c1cccc(Cl)c1)nc1nccn12 (stereo unspecified) | – | 5 | 88 | – |
| Cn1cncc1C(N)(c1ccc(Cl)cc1)c1ccc2c(c1)c(-c1cccc(Cl)c1)cc1nncn12 (stereo unspecified) | – | – | – | inhibition [8]: 65% |
| Cn1cncc1C(N)(c1ccc(Cl)cc1)c1ccc2c(c1)c(-c1cccc(Cl)c1)cc1nnnn12 (stereo in doubt; 24b) [listing 2 of 2 here] | – | – | – | inhibition [4]: inactive |
| Cn1cncc1[C@@](N)(c1ccc(Cl)cc1)c1ccc2c(c1)c(-c1cccc(Cl)c1)cc(=O)n2C [TIPIFARNIB] | – | 0.9 | – | Inhibition [9]: 37%; Metabolism [5]: 66% |
| Cn1cncc1C(N)(c1ccc(Cl)cc1)c1ccc2c(c1)c(-c1cccc(Cl)c1)nc1nnnn12 (stereo in doubt; 43b) | 108 | 22 | – | – |
| Cn1cncc1C(N)(c1ccc(Cl)cc1)c1ccc2c(c1)c(-c1cccc(Cl)c1)cc1cnnn12 (stereo unspecified) | – | – | – | inhibition [7]: 68% |
| Cn1cncc1C(N)(c1ccc(Cl)cc1)c1ccc2c(c1)c(-c1cccc(Cl)c1)nc1nnnn12 (stereo in doubt; 43a) [listing 2 of 2 here] | 10 | 0.6 | – | IC50 [3]: > 1000 nM; Inhibition [10]: 66% |
